# Test system: Primary human hepatocytes, TRAIL cytotoxicity, ATPlite, 24 h
# Experiment: TRAIL plus compound toxicity in normal liver cells, confirmation, cytotoxicity control for TRAIL sensitizer project, cell-based, primary human hepatocytes, ATPlite luminescence, 24 h (AID 1746)
# Conditions: at 5 µM (top of the series)
# In short: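 System: primary human hepatocytes at 30–40% confluence. Also added: TRAIL at 1000 ng/mL final, added after compound pretreatment. Doses: compound at final amounts from 1.25 to 5 µM. Schedule: 4 h compound then 24 h TRAIL, 37 °C. Signal: ATP-based luminescence with ATPlite reagent.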
row,Compound,cytotoxicity with TRAIL [%]
1,CSc1nc(-c2ccccc2)nc(C(Cl)Cl)n1,68
2,CCSc1nc(-c2ccccc2)nc(C(Cl)Cl)n1,73
3,CSc1nc(-c2ccc(C)cc2)nc(C(Cl)Cl)n1,67

# Same assay, conditions: compound alone without TRAIL; at 5 µM; stronger effect = higher value
row,Compound,cytotoxicity [%]
1,CSc1nc(-c2ccccc2)nc(C(Cl)Cl)n1,22
2,CCSc1nc(-c2ccccc2)nc(C(Cl)Cl)n1,47
3,CSc1nc(-c2ccc(C)cc2)nc(C(Cl)Cl)n1,9

# Same assay, conditions: measured here: TRAIL alone reference; stronger effect = higher value; dose or concentration not given here
row,Compound,cytotoxicity [%]
1,CSc1nc(-c2ccccc2)nc(C(Cl)Cl)n1,0
2,CCSc1nc(-c2ccccc2)nc(C(Cl)Cl)n1,0
3,CSc1nc(-c2ccc(C)cc2)nc(C(Cl)Cl)n1,0
